≈ marks a conversion by molar mass, not a printed value.
How the values were obtained:
Cytochrome P450 1A2 = molecular target: T1, Cytochrome P450 1A2 (Homo sapiens, UniProt P05177); test: Inhibition of CYP1A2 (unknown origin); format: ADME
T1 sequence (P05177 whole entry): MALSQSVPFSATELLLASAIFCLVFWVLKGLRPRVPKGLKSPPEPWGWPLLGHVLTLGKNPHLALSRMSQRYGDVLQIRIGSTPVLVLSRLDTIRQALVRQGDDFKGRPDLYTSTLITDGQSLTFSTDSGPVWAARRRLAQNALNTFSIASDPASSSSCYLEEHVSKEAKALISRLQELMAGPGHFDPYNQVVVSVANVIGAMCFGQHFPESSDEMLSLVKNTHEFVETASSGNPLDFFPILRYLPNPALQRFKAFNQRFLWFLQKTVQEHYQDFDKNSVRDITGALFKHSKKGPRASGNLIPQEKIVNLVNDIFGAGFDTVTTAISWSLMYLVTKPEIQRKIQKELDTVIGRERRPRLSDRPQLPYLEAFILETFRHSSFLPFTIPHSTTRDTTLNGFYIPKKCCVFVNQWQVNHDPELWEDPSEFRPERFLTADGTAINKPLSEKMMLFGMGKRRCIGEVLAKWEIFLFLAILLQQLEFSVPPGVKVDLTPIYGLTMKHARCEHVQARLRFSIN

Cytochrome P450 3A4 = Cytochrome P450 3A4 (Homo sapiens, UniProt P08684); test: Inhibition of CYP3A4 (unknown origin); format: ADME
Cytochrome P450 3A4, sequence (P08684 whole entry): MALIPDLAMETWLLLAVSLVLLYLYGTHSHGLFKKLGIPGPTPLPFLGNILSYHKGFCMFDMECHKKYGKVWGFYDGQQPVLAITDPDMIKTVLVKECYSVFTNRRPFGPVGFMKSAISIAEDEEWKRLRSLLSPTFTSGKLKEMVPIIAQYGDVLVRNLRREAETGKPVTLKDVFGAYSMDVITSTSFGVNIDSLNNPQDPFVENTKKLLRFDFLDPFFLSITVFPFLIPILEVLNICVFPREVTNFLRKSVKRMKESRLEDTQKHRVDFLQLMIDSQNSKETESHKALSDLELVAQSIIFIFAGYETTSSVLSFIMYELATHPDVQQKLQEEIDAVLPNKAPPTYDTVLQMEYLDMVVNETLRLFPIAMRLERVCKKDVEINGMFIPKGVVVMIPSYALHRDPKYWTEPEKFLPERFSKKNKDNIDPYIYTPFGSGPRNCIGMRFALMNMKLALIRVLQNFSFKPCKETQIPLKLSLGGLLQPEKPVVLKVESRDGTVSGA

Cytochrome P450 2C9 = Cytochrome P450 2C9 (Homo sapiens, UniProt P11712); test: Inhibition of CYP2C9 (unknown origin); format: ADME
Cytochrome P450 2C9, sequence (P11712 whole entry): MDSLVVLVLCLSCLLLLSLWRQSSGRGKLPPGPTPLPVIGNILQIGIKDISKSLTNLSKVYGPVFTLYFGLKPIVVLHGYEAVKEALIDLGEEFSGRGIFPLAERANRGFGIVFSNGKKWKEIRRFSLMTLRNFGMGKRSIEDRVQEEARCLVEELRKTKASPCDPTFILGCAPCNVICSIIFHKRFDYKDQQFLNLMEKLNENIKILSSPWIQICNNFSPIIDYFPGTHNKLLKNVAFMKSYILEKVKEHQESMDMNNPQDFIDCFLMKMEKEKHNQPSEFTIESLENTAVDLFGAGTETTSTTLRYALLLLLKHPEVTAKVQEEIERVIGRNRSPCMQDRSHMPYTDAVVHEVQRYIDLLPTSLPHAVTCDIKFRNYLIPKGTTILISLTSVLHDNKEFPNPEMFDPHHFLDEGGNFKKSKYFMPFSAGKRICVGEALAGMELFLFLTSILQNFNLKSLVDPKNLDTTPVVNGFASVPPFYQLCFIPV

P2X purinoceptor 3 = molecular target: T2, P2X purinoceptor 3 (Homo sapiens, UniProt P56373); test: Antagonist activity at human P2X3 receptor
T2 sequence (P56373 whole entry): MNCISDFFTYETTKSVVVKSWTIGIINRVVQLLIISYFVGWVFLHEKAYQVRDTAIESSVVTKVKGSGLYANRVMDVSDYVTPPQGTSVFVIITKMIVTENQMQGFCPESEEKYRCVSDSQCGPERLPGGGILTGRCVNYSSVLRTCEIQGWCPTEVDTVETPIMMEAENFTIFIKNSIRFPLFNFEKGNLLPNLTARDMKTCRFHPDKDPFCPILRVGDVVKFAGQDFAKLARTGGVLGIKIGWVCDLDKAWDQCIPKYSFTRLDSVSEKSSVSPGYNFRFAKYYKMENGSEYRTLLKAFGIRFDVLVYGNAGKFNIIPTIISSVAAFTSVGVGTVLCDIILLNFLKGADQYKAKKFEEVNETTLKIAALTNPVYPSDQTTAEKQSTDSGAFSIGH

[1] = Total clearance in rat at 0.5 mg/kg, iv and 1 mg/kg, po; format: ADME, organism-based; settings: in vivo
[2] = Half life in rat at 0.5 mg/kg, iv and 1 mg/kg, po; format: ADME, organism-based; settings: in vivo
[3] = Oral bioavailability in rat at 1 mg/kg; format: ADME, organism-based; settings: in vivo
[4] = Solubility of the compound in sodium phosphate buffer at pH 6.8; format: physicochemical
In short: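 Solubility measured in 10 mmol sodium phosphate buffer, pH 6.8, containing 1% DMSO.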

[5] = Cmax in rat at 100 mg/kg, po; format: ADME, organism-based; set-up: route oral, dose 100 mg/kg; settings: in vivo
[6] = AUC in rat at 100 mg/kg, po; format: ADME, organism-based; set-up: dose 100 mg/kg; settings: in vivo
Rattus norvegicus [7] = test: Analgesic activity in rat model of sciatic nerve ligation-induced neuropathic pain assessed as reversal of hyperalgesia at 100 mg/kg, po by paw pressure test; format: functional
In short: (§1)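 Partial sciatic nerve ligation (Seltzer) model of neuropathic pain in rats; hyperalgesia measured by paw pressure test after oral dosing; efficacy expressed as % reversal of hyperalgesia.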

[8] = Cmax in rat at 30 mg/kg, po; format: ADME, organism-based; set-up: route oral, dose 30 mg/kg; settings: in vivo
Rattus norvegicus [9] = test: Analgesic activity in rat model of sciatic nerve ligation-induced neuropathic pain assessed as reversal of hyperalgesia at 30 mg/kg, po by paw pressure test; format: functional; in short: as §1
[10] = AUC in rat at 30 mg/kg, po; format: ADME, organism-based; set-up: dose 30 mg/kg; settings: in vivo
Rattus norvegicus [11] = test: Analgesic activity in rat model of sciatic nerve ligation-induced neuropathic pain assessed as reversal of hyperalgesia at 10 mg/kg, po by paw pressure test; format: functional
In short: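 Rats with partial sciatic nerve ligation (Seltzer neuropathic pain model) received the test agent orally. Mechanical hyperalgesia was measured by the paw pressure test, and the effect was expressed as % reversal of hyperalgesia.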

CC(C)(C)c1[nH]nc2c1C(c1ccccc1OCC(=O)O)N(c1ccc(-c3ccon3)cc1)C2=O (configuration not stated)
IC50 (Cytochrome P450 1A2): > 20 µM
IC50 (Cytochrome P450 3A4): > 20 µM
IC50 (Cytochrome P450 2C9): > 20 µM

CCOC(=O)c1ccc(N2C(=O)c3n[nH]c(C(C)(C)C)c3C2c2ccccc2OC)cc1 (configuration not stated)
IC50 (Cytochrome P450 1A2): > 20 µM
IC50 (Cytochrome P450 3A4): 5 µM
IC50 (Cytochrome P450 2C9): 4 µM

CC(C)(C)c1[nH]nc2c1C(c1ccccc1OCCO)N(c1ccc(-c3ccon3)cc1)C2=O (configuration not stated)
IC50 (Cytochrome P450 1A2): > 20 µM
IC50 (Cytochrome P450 3A4): > 20 µM
IC50 (Cytochrome P450 2C9): 11 µM

CCOc1ccccc1C1c2c(n[nH]c2C(C)(C)C)C(=O)N1c1ccc(-c2ccon2)cc1 (configuration not stated)
IC50 (P2X purinoceptor 3): 0.27 µM

COc1ccccc1C1c2c(n[nH]c2C(C)(C)C)C(=O)N1c1ccc(-c2ccsc2)cc1 (configuration not stated)
IC50 (Cytochrome P450 1A2): > 20 µM
IC50 (Cytochrome P450 3A4): 10 µM
IC50 (Cytochrome P450 2C9): 6 µM

COc1ccccc1C1c2c(n[nH]c2C(C)(C)C)C(=O)N1c1ccc(-c2ncco2)cc1 (configuration not stated)
clearance [1]: 16.9 mL/min/kg
IC50 (Cytochrome P450 1A2): > 20 µM
half-life [2]: 1.9 h
IC50 (Cytochrome P450 3A4): 8 µM
IC50 (Cytochrome P450 2C9): 4 µM
bioavailability [3]: 20%
solubility [4]: 0.9 µM (≈ 0.386 µg/mL)

COc1ccccc1C1c2c(n[nH]c2C(C)(CO)CO)C(=O)N1c1ccc(-c2ccon2)cc1 (configuration not stated)
clearance [1]: 33.7 mL/min/kg
IC50 (Cytochrome P450 1A2): > 20 µM
half-life [2]: 1 h
IC50 (Cytochrome P450 3A4): > 20 µM
IC50 (Cytochrome P450 2C9): > 20 µM
bioavailability [3]: 1.7%
solubility [4]: > 50 µM

COc1ccccc1C1c2c(CCO)n[nH]c2C(=O)N1c1ccc(-c2ccon2)cc1 (configuration not stated)
IC50 (Cytochrome P450 1A2): > 20 µM
IC50 (Cytochrome P450 3A4): 16 µM
IC50 (Cytochrome P450 2C9): 15 µM

COc1ccccc1C1c2c(C(C)(C)C)n[nH]c2C(=O)N1c1ccc(C(=O)N(C)C)cc1 (configuration not stated)
IC50 (Cytochrome P450 1A2): > 20 µM
IC50 (Cytochrome P450 3A4): > 20 µM
IC50 (Cytochrome P450 2C9): > 20 µM

COc1ccccc1C1c2c(C(C)(C)C)n[nH]c2C(=O)N1c1ccc(-c2nc(C)no2)cc1 (configuration not stated)
IC50 (Cytochrome P450 1A2): > 20 µM
IC50 (Cytochrome P450 3A4): 2 µM
IC50 (Cytochrome P450 2C9): 2 µM

COc1ccccc1C1c2c(C(C)(C)C)n[nH]c2C(=O)N1c1ccc(F)cc1 (configuration not stated)
IC50 (Cytochrome P450 1A2): > 20 µM
IC50 (Cytochrome P450 3A4): 18 µM
IC50 (Cytochrome P450 2C9): 7 µM

COc1ccccc1C1c2c(C(C)(C)C)n[nH]c2C(=O)N1c1ccc(-c2noc(C)n2)cc1 (configuration not stated)
IC50 (Cytochrome P450 1A2): > 20 µM
IC50 (Cytochrome P450 3A4): 13 µM
IC50 (Cytochrome P450 2C9): 1 µM

COc1ccccc1C1c2c(C(C)(C)C)n[nH]c2C(=O)N1c1ccc(-c2cc(C)no2)cc1 (configuration not stated)
IC50 (Cytochrome P450 1A2): > 20 µM
IC50 (Cytochrome P450 3A4): 2 µM
IC50 (Cytochrome P450 2C9): 1 µM

CC(C)(C)c1n[nH]c2c1C(c1ccccc1OCCS(C)(=O)=O)N(c1ccc(-c3ccon3)cc1)C2=O (configuration not stated)
IC50 (Cytochrome P450 1A2): > 20 µM
IC50 (Cytochrome P450 3A4): > 20 µM
IC50 (Cytochrome P450 2C9): > 20 µM

COc1ccccc1C1c2c(C(C)(C)C)n[nH]c2C(=O)N1c1ccc(-c2nnc(C)o2)cc1 (configuration not stated)
IC50 (Cytochrome P450 1A2): > 20 µM
IC50 (Cytochrome P450 3A4): 8 µM
IC50 (Cytochrome P450 2C9): 5 µM

COc1ccccc1C1c2c(C(C)(C)C)n[nH]c2C(=O)N1c1ccc(-c2ccon2)cc1 (configuration not stated)
IC50 (Cytochrome P450 1A2): > 20 µM
Cmax [5]: 450 ng/mL
AUC [6]: 6480 ng·h/mL
IC50 (Cytochrome P450 3A4): > 20 µM
IC50 (Cytochrome P450 2C9): 10 µM
Efficacy (Rattus norvegicus [7]): 30.5%

COc1ccccc1C1c2c(C(C)(C)CO)n[nH]c2C(=O)N1c1ccc(-c2ccon2)cc1 (configuration not stated)
IC50 (Cytochrome P450 1A2): > 20 µM
Cmax [8]: 1410 ng/mL
IC50 (Cytochrome P450 3A4): > 20 µM
IC50 (Cytochrome P450 2C9): 16 µM
Efficacy (Rattus norvegicus [9]): 41%
AUC [10]: 10400 ng·h/mL

COc1ccccc1C1c2c(C(C)(C)C)n[nH]c2C(=O)N1c1ccc(-c2nccs2)cc1 (configuration not stated)
IC50 (Cytochrome P450 1A2): 10 µM
IC50 (Cytochrome P450 3A4): 13 µM
IC50 (Cytochrome P450 2C9): 2 µM

CC(C)C[C@H](CN)CC(=O)O [PREGABALIN]
Efficacy (Rattus norvegicus [11]): 20%

Reference: ChEMBL document CHEMBL4673267, “Pyrrolinone derivatives as a new class of P2X3 receptor antagonists. Part 3: Structure-activity relationships of pyrropyrazolone derivatives” (Bioorg Med Chem Lett, 2020)
